According to ChEMBL document CHEMBL3108749, “Discovery of a non-estrogenic irreversible inhibitor of 17β-hydroxysteroid dehydrogenase type 1 from 3-substituted-16β-(m-carbamoylbenzyl)-estradiol derivatives” (J Med Chem, 2014):
Calls of active or inactive are those of the source. The rule behind the calls is not given here.

Tests used:
[1] = molecular target: T1, 3-keto-steroid reductase/17-beta-hydroxysteroid dehydrogenase 7 (Homo sapiens) (UniProt P56937); assay: Inhibition of 17-beta HSD7 (unknown origin) transfected in HEK293 cells using [14C]E1 as substrate at 10 uM; type: cell-based
T1 sequence (whole entry): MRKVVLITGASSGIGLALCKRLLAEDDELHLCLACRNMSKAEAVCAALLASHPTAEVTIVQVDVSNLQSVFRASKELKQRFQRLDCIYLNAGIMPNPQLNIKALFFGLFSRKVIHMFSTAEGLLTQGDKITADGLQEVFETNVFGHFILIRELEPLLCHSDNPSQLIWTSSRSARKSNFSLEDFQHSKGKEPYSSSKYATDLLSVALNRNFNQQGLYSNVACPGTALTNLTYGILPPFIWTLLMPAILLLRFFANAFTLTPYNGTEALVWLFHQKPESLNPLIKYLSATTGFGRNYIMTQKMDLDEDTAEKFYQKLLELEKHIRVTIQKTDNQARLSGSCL
In short: (§1)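 Stably transfected HEK-293 cells in stripped-serum MEM with G418 and insulin, seeded 48 h. Then treated with compound in DMSO (<0.5% final) plus 60 nM substrate: [14C]-E2 for 17β-HSD2, [14C]-E1 for 17β-HSD7 and 17β-HSD12. Stopped at 12–25% substrate conversion; ether extraction, TLC, radiolabel quantification; triplicates, at least two experiments.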

T47D [2] = assay: Cytotoxicity against human estrogen-starved estrogen-sensitive T47D cells assessed as cell growth at 1 uM after 7 days by MTS assay relative to control; type: functional; conditions: 168 h, read-out: Activity
In short: (§2)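 MCF-7 (DMEM-F12) or T-47D (RPMI) cells are kept in medium with insulin (50 ng/mL) and 5% dextran-coated charcoal-treated FBS, seeded at 3000 cells/well. After 48 h, medium is replaced with medium containing compound, renewed every two days, and cells grow seven days. Growth is read by CellTiter 96 aqueous (MTS) assay as % proliferation vs basal control (0%). Scored −/+/++/+++ bands.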

T47D [3] = assay: Cytotoxicity against human estrogen-starved estrogen-sensitive T47D cells assessed as cell growth at 0.1 uM after 7 days by MTS assay relative to control; type: functional; conditions: 168 h, read-out: Activity; in short: as §2
[4] = molecular target: T2, 17-beta-hydroxysteroid dehydrogenase type 1 (Homo sapiens) (UniProt P14061); assay: Inhibition of 17-beta HSD1 in human T47D cells assessed as transformation of [14C]E1 to [14C]E2 at 0.1 uM after 24 hrs by thin layer chromatography; type: cell-based
T2 sequence (whole entry): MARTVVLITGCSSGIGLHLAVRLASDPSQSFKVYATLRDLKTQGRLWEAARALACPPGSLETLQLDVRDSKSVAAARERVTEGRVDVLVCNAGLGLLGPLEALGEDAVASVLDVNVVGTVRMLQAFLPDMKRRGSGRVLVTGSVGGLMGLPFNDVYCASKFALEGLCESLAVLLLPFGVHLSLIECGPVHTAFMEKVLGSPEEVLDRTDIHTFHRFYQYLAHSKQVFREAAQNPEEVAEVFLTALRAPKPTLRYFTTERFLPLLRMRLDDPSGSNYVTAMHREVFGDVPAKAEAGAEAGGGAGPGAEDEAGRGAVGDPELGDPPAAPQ
In short: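 T-47D cells (endogenous 17β-HSD1) are seeded at 3000 cells/well in RPMI with insulin (50 ng/mL) and 5% charcoal-stripped FBS. After 24 h, compound (from EtOH stock, 0.1 μM final) is added with [14C]-E1 (60 nM) for 24 h. Steroids are extracted into diethyl ether, separated by silica TLC (toluene/acetone 4:1) and quantified. Mean ± SD of ≥2 independent experiments in triplicate.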

Cytochrome P450 3A4 = Cytochrome P450 3A4 (Homo sapiens, UniProt P08684); assay: Inhibition of CYP3A4 (unknown origin) by fluorescence assay; type: ADME
In short: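 Commercial CYP3A4 kit with dibenzylfluorescein as substrate, read by fluorescence of its enzymatic product. Compound dissolved in DMSO/acetonitrile (5:95). IC50 from means of at least two experiments in triplicate.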

[5] = molecular target: T3, Very-long-chain 3-oxoacyl-CoA reductase (Homo sapiens) (UniProt Q53GQ0); assay: Inhibition of 17-beta HSD12 (unknown origin) transfected in HEK293 cells using [14C]E1 as substrate at 10 uM; type: cell-based; in short: as §1
T3 sequence (whole entry): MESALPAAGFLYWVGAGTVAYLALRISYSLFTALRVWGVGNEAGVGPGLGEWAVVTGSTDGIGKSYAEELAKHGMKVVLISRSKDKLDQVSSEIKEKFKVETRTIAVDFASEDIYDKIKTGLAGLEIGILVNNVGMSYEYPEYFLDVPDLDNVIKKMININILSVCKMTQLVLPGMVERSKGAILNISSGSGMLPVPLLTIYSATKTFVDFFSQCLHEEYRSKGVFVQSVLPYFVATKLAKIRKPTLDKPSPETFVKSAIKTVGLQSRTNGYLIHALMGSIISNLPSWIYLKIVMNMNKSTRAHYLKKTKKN

[6] = molecular target: T4, 17-beta-hydroxysteroid dehydrogenase type 2 (Homo sapiens) (UniProt P37059); assay: Inhibition of 17-beta HSD2 (unknown origin) transfected in HEK293 cells using [14C]E2 as substrate at 10 uM; type: cell-based; in short: as §1
T4 sequence (whole entry): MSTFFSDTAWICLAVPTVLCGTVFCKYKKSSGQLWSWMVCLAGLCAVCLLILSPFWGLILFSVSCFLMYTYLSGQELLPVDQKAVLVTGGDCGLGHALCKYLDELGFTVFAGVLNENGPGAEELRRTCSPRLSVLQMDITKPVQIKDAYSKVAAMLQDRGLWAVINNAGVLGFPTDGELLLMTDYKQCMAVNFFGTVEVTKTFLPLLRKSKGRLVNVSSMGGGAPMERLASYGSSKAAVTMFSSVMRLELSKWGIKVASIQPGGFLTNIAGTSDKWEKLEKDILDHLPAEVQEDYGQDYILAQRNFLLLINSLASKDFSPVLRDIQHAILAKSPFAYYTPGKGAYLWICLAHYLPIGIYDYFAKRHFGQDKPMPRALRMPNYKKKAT

MCF7 [7] = assay: Cytotoxicity against human estrogen-starved estrogen-sensitive MCF7 cells assessed as cell growth at 1 uM after 7 days by MTS assay relative to control; type: functional; conditions: MCF7, 168 h, read-out: Activity; in short: as §2
MCF7 [8] = assay: Cytotoxicity against human estrogen-starved estrogen-sensitive MCF7 cells assessed as cell growth at 0.1 uM after 7 days by MTS assay relative to control; type: functional; conditions: MCF7, 168 h, read-out: Activity; in short: as §2
[9] = molecular target: T5, 17-beta-hydroxysteroid dehydrogenase type 1 (Homo sapiens, UniProt P14061); assay: Inhibition of 17-beta HSD1 in human T47D cells assessed as transformation of [14C]E1 to [14C]E2 after 24 hrs by thin layer chromatography; type: cell-based
T5 sequence (P14061 whole entry): T2 sequence (whole entry)
In short: (§3)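 Intact T-47D cells in RPMI with insulin (50 ng/mL) and 5% dextran-charcoal-treated FBS. After 24 h, inhibitor (from EtOH stock) added at 0.1 or 1 μM for screening or 1 nM–10 μM for IC50, with [14C]-E1 (60 nM), for 24 h. Ether extraction, TLC (toluene/acetone 4:1). IC50 = concentration halving E1→E2 conversion; triplicates, at least two experiments.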

[10] = molecular target: T2, 17-beta-hydroxysteroid dehydrogenase type 1 (Homo sapiens); assay: Competitive inhibition of 17-beta HSD1 (unknown origin) using [14C]E1/E1 as substrate assessed as transformation of [14C]E1 to [14C]E2 at 0.1 to 0.5 uM after 45 mins by thin layer chromatography
In short: (§4)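 Purified 17β-HSD1 in buffer (100 mM Tris, 20% glycerol, 0.2 mg/mL BSA, 2 mM EDTA) with 1 mM NADPH, preincubated at 37 °C with inhibitor (0, 100 or 500 nM), with or without unlabeled E1 (500 nM), over varying times. Then diluted 1:20 with [14C]-E1 (60 nM final), 45 min at 37 °C. Ether extraction, TLC, radiolabel quantification; activity as % of initial; triplicate.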

[11] = molecular target: T2, 17-beta-hydroxysteroid dehydrogenase type 1 (Homo sapiens); assay: Irreversible inhibition of 17-beta HSD1 (unknown origin) using [14C]E1 as substrate at 0.1 to 0.5 uM after 45 mins by thin layer chromatography; in short: as §4
[12] = molecular target: T2, 17-beta-hydroxysteroid dehydrogenase type 1 (Homo sapiens); assay: Inhibition of 17-beta HSD1 (unknown origin) using [14C]E1 as substrate at 0.1 to 0.5 uM by thin layer chromatography; conditions: TDE = time-dependent effect; in short: as §4
[13] = molecular target: T5, 17-beta-hydroxysteroid dehydrogenase type 1; assay: Inhibition of 17-beta HSD1 in human T47D cells; type: cell-based; in short: as §3

Chain of Cytochrome P450 3A4 (P08684 whole entry): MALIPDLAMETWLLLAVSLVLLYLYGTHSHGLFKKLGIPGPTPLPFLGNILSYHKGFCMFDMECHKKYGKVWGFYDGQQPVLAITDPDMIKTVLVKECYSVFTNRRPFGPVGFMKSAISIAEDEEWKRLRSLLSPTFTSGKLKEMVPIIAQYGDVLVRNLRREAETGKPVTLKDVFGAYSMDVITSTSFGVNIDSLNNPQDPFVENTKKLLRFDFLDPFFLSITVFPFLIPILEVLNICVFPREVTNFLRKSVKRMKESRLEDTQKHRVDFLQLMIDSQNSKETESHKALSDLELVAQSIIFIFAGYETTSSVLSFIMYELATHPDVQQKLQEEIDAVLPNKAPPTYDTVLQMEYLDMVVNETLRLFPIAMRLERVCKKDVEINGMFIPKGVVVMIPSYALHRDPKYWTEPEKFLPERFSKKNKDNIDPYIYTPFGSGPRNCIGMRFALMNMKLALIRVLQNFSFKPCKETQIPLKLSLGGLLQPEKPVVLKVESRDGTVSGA

Row | SMILES | % proliferation above basal control (0% = control) at 1 µM (T47D [2]) | percent proliferation above basal control at 0.1 µM (T47D [3]) | inhibition [4] | percent proliferation above basal control at 1 µM (MCF7 [7]) | percent proliferation above basal control at 0.1 µM (MCF7 [8]) | further results
1 | CCCCCCCN(C)[C@H]1CC[C@H]2C3CC[C@H]4NC(=O)CC[C@]4(C)[C@H]3CC[C@]12C (some centres undefined) |  |  |  |  |  | inhibition [1]: 81%
2 | C[C@]12CC[C@@H]3c4ccc(CCc5ccccc5)cc4CC[C@H]3[C@@H]1C[C@H](Cc1cccc(C(N)=O)c1)[C@@H]2O | 0% | 0% | 17% |  |  | 
3 | C[C@]12CC[C@@H]3c4ccc(O)cc4CC[C@H]3[C@@H]1C[C@H](Cc1cccc(C(N)=O)c1)[C@@H]2O |  |  | 72% | > 30% | > 30% | IC50 (Cytochrome P450 3A4): 1.5 µM; inhibition [5]: 6%; inhibition [1]: 0%; inhibition [6]: 0%
4 | C[C@]12CC[C@@H]3c4ccc(OCCBr)cc4CC[C@H]3[C@@H]1C[C@H](Cc1cccc(C(N)=O)c1)[C@@H]2O | 0% | 0% | 37% |  |  | IC50 [9]: 0.172 µM
5 | C[C@]12CC[C@@H]3c4ccc(CCBr)cc4CC[C@H]3[C@@H]1C[C@H](Cc1cccc(C(N)=O)c1)[C@@H]2O |  |  |  | 0% | 0% | inhibition [10]: Active; inhibition [11]: Active; inhibition [12]: tde; IC50 (Cytochrome P450 3A4): 3.9 µM; inhibition [5]: 34%; inhibition [1]: 9%; inhibition [6]: 7%; IC50 [13]: 0.097 µM
6 | C[C@]12CC[C@@H]3c4ccc(CCI)cc4CC[C@H]3[C@@H]1C[C@H](Cc1cccc(C(N)=O)c1)[C@@H]2O | 0% | 0% | 54% |  |  | 
7 | C[C@]12CC[C@@H]3c4ccc(CCCBr)cc4CC[C@H]3[C@@H]1C[C@H](Cc1cccc(C(N)=O)c1)[C@@H]2O | 0% | 0% | 41% |  |  | IC50 [9]: 0.153 µM
8 | C[C@]12CC[C@@H]3c4ccc(CCCl)cc4CC[C@H]3[C@@H]1C[C@H](Cc1cccc(C(N)=O)c1)[C@@H]2O | 0% | 0% | 12% |  |  | 
9 | C[C@]12CC[C@@H]3c4ccc(CCCO)cc4CC[C@H]3[C@@H]1C[C@H](Cc1cccc(C(N)=O)c1)[C@@H]2O | 5% | 0% | 20% |  |  | 
10 | CN(C)Cc1ccc2c(c1)CC[C@@H]1[C@@H]2CC[C@]2(C)[C@@H](O)[C@@H](Cc3cccc(C(N)=O)c3)C[C@@H]12 |  |  | 19% | 0% | 0% | 
11 | C[C@]12CC[C@@H]3c4ccc(CBr)cc4CC[C@H]3[C@@H]1C[C@H](Cc1cccc(C(N)=O)c1)[C@@H]2O |  |  | 30% | 0% | 0% | 
